Screening data: PubChem, several laboratories
TRPN1 ag = zebrafish TRPN1 channel agonists, primary screen, cell-based, HEK293, calcium fluorescence | transient receptor potential cation channel N1 (TRPN1/NompC), Danio rerio | HEK293 zebrafish TRPN1-YFP, Fluo-8 calcium fluorescence; 100% = response to 87 µM carbachol | activation, % at 3 µM | actives 0.18% (n = 220,000) | AID 1424, 2008;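 active = activation above its plate's cutoff, the mean activation of test wells on that plate plus 3 SD, cut at about 19% in these data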;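 note: 0% = DMSO alone and 100% = 87 µM carbachol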
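Assay system: Zebrafish TRPN1-YFP in HEK293 cells | Incubation: Dye loading 1 h at 37 °C, then 30 min room temperature | Measured by: Kinetic Fluo-8 fluorescence, ex 470-495, em 515-575 nm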
TRPML3 agonist = human TRPML3 channel agonists, primary screen, cell-based, HEK293 TRPML3-YFP, Fluo-8 calcium fluorescence, 3 µM; Mucolipin-3 (Homo sapiens), Q8TDD5; 100% = the carbachol control signal; activation, % at 3 µM; actives 0.29% (n = 220,000); AID 1448, 2008;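 active = activation above its plate's cutoff, the mean activation of the plate's test wells plus 3 SD, cut at about 12% in these data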;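 note: 0% = DMSO only wells and 100% = carbachol wells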
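Test system: TRPML3-YFP stable HEK293 cells. Doses: single point at 3 µM. Incubation: dye loading 1 h 37 °C then 30 min ambient, 125 s read. Signal: Fluo-8 calcium dye fluorescence, ex 470-495, em 515-575 nm. Measure: percent activation from peak-to-basal fluorescence ratio, scaled between DMSO and carbachol.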
TAAR1 antagonist = human TAAR1 antagonists, primary screen, Fluo-8 calcium fluorescence, CHO RD-HGA16 cells | AID 624466, 2012 | actives 1.5% (n = 360,000) | inhibition, % at 3 µM | antagonist;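 active = inhibition above a per-plate cutoff, the mean inhibition of test compounds on that plate plus 3 SD, cut at about 49% in these data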;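 note: 0% = DMSO plus EC80 beta-PEA response and 100% = DMSO alone without agonist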
Target sequence (Q96RJ0 whole entry, looked up): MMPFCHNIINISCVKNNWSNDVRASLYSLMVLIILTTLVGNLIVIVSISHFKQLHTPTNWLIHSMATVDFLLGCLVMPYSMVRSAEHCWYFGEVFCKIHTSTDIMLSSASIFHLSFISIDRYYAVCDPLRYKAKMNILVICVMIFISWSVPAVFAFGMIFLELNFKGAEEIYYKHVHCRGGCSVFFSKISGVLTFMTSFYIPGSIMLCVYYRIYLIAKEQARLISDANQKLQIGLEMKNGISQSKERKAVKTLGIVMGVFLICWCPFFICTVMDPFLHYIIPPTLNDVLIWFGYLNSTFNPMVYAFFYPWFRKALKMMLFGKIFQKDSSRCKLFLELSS
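Test system: hTAAR1-expressing CHO RD-HGA16 cells, Gα16-coupled; Probe or stimulus: EC80 β-phenethylamine stimulus; Compound dosing: single nominal final test compound concentration of 3 µM; Timing: 140 s kinetic read after compound, 140 s after agonist; Signal: Fluo-8 calcium-sensitive fluorescence; Measure: % inhibition of agonist calcium response; Controls: DMSO and EC80 PEA controls.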
TAAR1 ag = human TAAR1 agonists, primary screen, Fluo-8 calcium fluorescence, CHO RD-HGA16 cells. vehicle wells 0%, saturating PEA agonist 100%. Trace amine-associated receptor 1 (Homo sapiens), Q96RJ0. actives 0.99% (n = 360,000). AID 624467, 2012. activation, % at 3 µM;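 active = activation above the mean activation of all test compounds in the run plus 3 SD, cut at about 38% in these data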
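Signal – calcium-sensitive Fluo-8 signal, excitation 470-495, emission 515-575 nm · System – RD-HGA16 (CHO) cells co-expressing Gα16 and hTAAR1 · Incubation – 17-24 h seeding, 75 min 37 °C dye, 30 min RT · Compound dosing – 3 µM single concentration · Repeats – no replicates (n 1)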
LANA-H2B inh = blockers of LANA interaction with H2A/H2B – biochemical, FP readout, HTS, primary screen; Protein LANA1 (Human herpesvirus 8 type P (isolate GK18)), Q9QR71; cell-free LANA-H2A/H2B peptide, fluorescence polarization; inhibition, % (no concentration beside the values); actives 0.6% (n = 320,000); AID 2629, 2010; in the data active = inhibition mostly above about 10%, no sharp cut-off; inactive = mostly below about 6.7%
GPR7 antag = GPR7 receptor antagonists, primary screen, cell-based, fluorescence, single concentration; Neuropeptides B/W receptor type 1 (Homo sapiens), P48145; GPR7-expressing cells, fluorescence antagonist assay; inhibition, % at 4.4 µM; actives 1.1% (n = 290,000); AID 1861, 2009; in the data active = inhibition above about 16%, passing the limit was not always enough;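 note: cells stimulated with the agonist NPW; 0% = agonist with vehicle and 100% = vehicle without agonist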
Target sequence (P48145 whole entry, looked up): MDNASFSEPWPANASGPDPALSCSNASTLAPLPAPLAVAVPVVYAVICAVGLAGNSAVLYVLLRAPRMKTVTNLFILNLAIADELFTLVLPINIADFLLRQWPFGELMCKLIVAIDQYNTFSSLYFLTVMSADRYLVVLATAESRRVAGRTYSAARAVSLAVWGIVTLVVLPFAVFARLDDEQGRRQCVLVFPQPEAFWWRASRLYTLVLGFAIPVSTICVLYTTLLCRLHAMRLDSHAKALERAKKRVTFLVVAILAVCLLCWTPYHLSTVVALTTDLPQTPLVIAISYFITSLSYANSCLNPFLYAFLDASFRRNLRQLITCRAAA
TAAR1 nonsel count = nonselective antagonists in TAAR1 counter-screen cells, counter-screen for hTAAR1 antagonist project, cell-based, fluorescence, calcium | actives 77% (n = 2,400) | inhibition, % at 3 µM | shares compounds with TAAR1 antagonist | counterscreen cell line, antagonist mode; in the data active = inhibition above about 22%;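 note: CHO-Ga16 host cells stimulated with ATP at an EC80 level; 0% = agonist EC80 plus vehicle and 100% = vehicle without agonist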
TAAR1 antag conf = human TAAR1 antagonists, retest of hits, confirmation, cell-based, fluorescence; actives 40% (n = 2,400); TAAR1-expressing cells, fluorescence antagonist read-out; shares compounds with TAAR1 antagonist; inhibition, % at 3 µM; in the data active = inhibition above about 49%;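 note: CHO-Ga16 host cells challenged with agonist PEA near its EC80; 0% = agonist at EC80 plus vehicle and 100% = vehicle with no agonist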
Ga16 nonsel ag = calcium activation in Ga16-expressing cells, counter-screen for TAAR1 antagonist project, cell-based, fluorescence; shares compounds with TAAR1 antagonist; agonist counterscreen; activation, % at 3 µM; actives 18% (n = 2,400); AID 651953, 2012; in the data active = activation above about 12%;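 note: 0% = vehicle wells and 100% = saturating stimulus response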
TAAR1 ag count = TAAR1 activation by candidate antagonists – cell-based, fluorescence, counter-screen for TAAR1 antagonist project; shares compounds with TAAR1 antagonist; hTAAR1 cell line, agonist mode; activation, % at 3 µM; actives 2% (n = 2,400); AID 651955, 2012; in the data active = activation above about 37%;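 note: CHO cells stably expressing TAAR1 with calcium dye readout; 0% = DMSO vehicle and 100% = full agonist response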
The depositor's hits bear a star; . = no result shown. Rows were chosen to be rich in hits. Some 3.4% of all compounds tested hit in one or more screens of this group.

SMILES	TRPN1 ag	TRPML3 agonist	TAAR1 antagonist	TAAR1 ag	LANA-H2B inh	GPR7 antag	TAAR1 nonsel count	TAAR1 antag conf	Ga16 nonsel ag	TAAR1 ag count
CCc1cccc2c(C(=O)COC(=O)c3nn(C)c(=O)c4ccccc34)c[nH]c12	1	1	58*	26	-5	0	37*	49	14*	11
CCN1C(=O)C(CC(=O)Nc2ccc(OC)cc2)N(CCCN2CCN(c3ccc(F)cc3)CC2)C1=S (centres undefined)	3	3	66*	27	.	9	32*	45	17*	15
CC(C)C[C@H]1CN=C(Nc2ccccc2)N1CC1CCCC1	.	.	-8	7	-9	13	.	.	.	.
Cc1ccc(Nc2nc(NCc3cccs3)nc3ccsc23)c(C)c1	.	.	76*	28	.	.	57*	66*	18*	26
Cc1ccc(SCCNC(=S)Nc2cc(C)ccc2C)cc1	0	-1	33	0	-3	-16	.	.	.	.
COc1ccc(Cn2cc(CN3[C@@H](c4ccccc4)COc4cc(Br)ccc4S3(=O)=O)nn2)cc1	.	.	-22	2	.	.	.	.	.	.
CCOc1cc(C)c(Cl)cc1S(=O)(=O)N(C)C	-1	1	-4	7	6	3	.	.	.	.
COc1ccccc1NC(=O)Nc1nc(CC(=O)N2CCN(c3ccccc3F)CC2)cs1	.	.	65*	15	-3	.	29*	48	10	11
COC(=O)c1cc2c(c3c4ccccc4n(S(=O)(=O)c4ccccc4)c13)C(=O)N(Cc1ccco1)C2	.	.	3	0	.	.	.	.	.	.
CN(CC(=O)Nc1ccccc1Cl)C(=O)c1ccc(COc2ccccc2)cc1	.	.	21	6	6	.	.	.	.	.
CN(CC(=O)Nc1ccc(Cl)c(C(F)(F)F)c1)C(=O)Cc1ccsc1	.	.	40	20	-6	.	.	.	.	.
C=CC[C@H](CC(=O)N(CCO)Cc1ccccc1)C(=O)N[C@H](COC(=O)[C@@H](CC=C)CC(=O)OC(C)(C)C)Cc1c[nH]c2ccccc12	.	.	67*	15	-1	.	21	42	4	6
CN(CC(=O)Nc1cccc(F)c1)CC(=O)Nc1cccc(S(=O)(=O)N2CCCCCC2)c1	3	0	61*	20	0	0	21	44	12*	15
Cc1nn(-c2ccccc2)c(N2CCCC2)c1/C=N/NC(=O)c1cc2ccccc2cc1O	-1	0	51*	11	3	-5	44*	50*	12*	11
Cc1ccccc1S(=O)(=O)N(C)C[C@@H]1OCc2cn(nn2)CCCC(=O)N([C@@H](C)CO)C[C@H]1C	.	.	5	0	.	.	.	.	.	.
Cc1cc(/C=C2\C(=N)N3N=C(C(C)C)SC3=NC2=O)c(C)n1Cc1ccccc1	10	3	7	8	3	-13	.	.	.	.
O=C(Nc1ccc(F)cc1)C(c1ccccc1)N1CCN(c2ccncc2)CC1 (centres undefined)	.	.	-5	4	.	.	.	.	.	.
O=C(NNC(=O)c1cc(-c2ccccc2)nc2ccccc12)Nc1cccc(Cl)c1	-1	0	80*	10	1	8	39*	57*	8	6
O=C(NCc1nc2ccccc2[nH]1)C1=C[C@@H](c2ccc(C(F)(F)F)cc2)C[C@@H](OCc2ccc(CO)cc2)O1	.	.	52*	12	1	.	25*	23	5	6
CSc1ccc(C2C(C(=O)c3ccco3)=C(O)C(=O)N2c2nnc(SC)s2)cc1 (centres undefined)	.	.	-52	0	10	-10	.	.	.	.
Cc1cc(NC(=O)c2cccc(Br)c2)n[nH]1	.	.	2	4	-1	.	.	.	.	.
Cc1ccc(C(C(=O)NCc2ccccc2)N(Cc2ccco2)C(=O)c2snc(C(N)=O)c2N)o1 (centres undefined)	.	.	71*	14	3	-7	30*	56*	8	12
O=C(COc1ccccc1)Nc1cccc(-c2nc3cc4ccccc4cc3[nH]2)c1	-1	-1	69*	15	-4	-2	38*	59*	8	4
CSc1ccc(CCNC(=O)c2nn(C)c3c2CS(=O)(=O)c2ccccc2-3)cc1	.	.	61*	8	-1	12	34*	50*	8	8
COc1ccc(S(=O)(=O)N(CC(=O)O)c2ccccn2)cc1	3	0	-4	6	-1	-2	.	.	.	.
SMILES	TRPN1 ag	TRPML3 agonist	TAAR1 antagonist	TAAR1 ag	LANA-H2B inh	GPR7 antag	TAAR1 nonsel count	TAAR1 antag conf	Ga16 nonsel ag	TAAR1 ag count
Cc1csc2nc(CSc3nc4ccccc4o3)c(Br)n12	-2	-1	61*	20	-5	5	15	19	5	9
COc1ccc(C(=O)NCCc2nnc3ccc(SCC(=O)Nc4ccccc4F)nn23)cc1	.	.	-9	4	-6	-10	.	.	.	.
COc1ccc(N(CC(=O)NCc2ccc(F)cc2)C(=O)CCC(=O)Nc2ccccn2)cc1	.	.	6	-5	4	0	.	.	.	.
O=C(CCCCC(=O)NCCc1ccccc1)NCCc1ccccc1	.	.	2	10	8	9	.	.	.	.
Cc1cccc(-c2cc(C(=O)Nc3c(C)n(C)n(-c4ccccc4)c3=O)c3ccccc3n2)c1	.	.	70*	9	-5	-11	31*	47	7	6
CC(=O)Nc1ccc(C(=O)Nc2cccc(S(=O)(=O)N(C)c3ccccc3)c2)cc1	.	.	52*	18	-2	.	33*	44	9	5
Cc1cccc(N2CCN(S(=O)(=O)c3ccc4[nH]c(=O)ccc4c3)CC2)c1C	.	.	61*	11	4	-15	35*	38	11	10
COc1ccc(CNC(=O)C(c2ccc(C)o2)N(Cc2cccs2)C(=O)Cc2cccs2)cc1 (centres undefined)	-1	0	87*	22	-1	-5	42*	68*	11	9
COc1ccc(CCNC(=O)c2ccc(CSc3ccccc3)o2)cc1	-4	-1	2	4	-5	-4	.	.	.	.
